High-throughput results as filed in PubChem BioAssay.
A selection: hits, their analogues and other compounds. The true share with any hit is near 5.8%.
GASC1 inh = KDM4C (human) demethylase inhibition | Q9H3R0 | GST-KDM4C 2-372, H3K9me3 peptide, LANCE TR-FRET | inhibition, % at 12.5 µM | 96,000 tested, 0.15% active | AID 720574;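 active = mean replicate inhibition above about 25%, with at least 55% of replicates also reaching it, limit read from the data, passing the limit was not always enough; inconclusive = only one of those two conditions met; inactive = neither condition met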
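Material: N-terminal GST-fused human GASC-1 (KDM4C) fragment, residues 2-372. Input: 10 nM enzyme. Incubation: enzyme reaction 30 min, then detection 60 min, both room temperature. Doses: one test concentration per compound. Read-out basis: inhibition from TR-FRET ratio decrease. Detection: LANCE TR-FRET, excitation 340 nm, emissions 618 and 671 nm.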
IDH1 mut inh = inhibitors of human IDH1 R132H | O75874 | IDH1 R132H reductase, diaphorase/resazurin fluorescence, 60 min | inhibition, % at 10 µM | 70,000 tested, 0.18% active; in the data active = inhibition above about 34%; inconclusive = no clear call, values can overlap the other calls; inactive = below about 11%;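 note: 0% = DMSO and 100% = no enzyme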
Target sequence (O75874 whole entry R132H): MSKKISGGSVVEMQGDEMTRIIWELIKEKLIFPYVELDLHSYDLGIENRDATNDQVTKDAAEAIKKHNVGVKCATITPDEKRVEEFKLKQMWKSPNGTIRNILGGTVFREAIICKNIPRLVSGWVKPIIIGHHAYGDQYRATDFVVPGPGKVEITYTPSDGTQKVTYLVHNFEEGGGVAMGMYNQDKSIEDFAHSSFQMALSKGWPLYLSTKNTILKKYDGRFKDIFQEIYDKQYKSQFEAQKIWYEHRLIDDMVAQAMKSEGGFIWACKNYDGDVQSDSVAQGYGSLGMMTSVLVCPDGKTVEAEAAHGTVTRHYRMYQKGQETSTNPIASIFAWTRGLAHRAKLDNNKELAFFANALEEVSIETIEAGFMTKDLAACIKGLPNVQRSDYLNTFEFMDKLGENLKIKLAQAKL
Pf Dd2 growth = P. falciparum Dd2 growth inhibition | activity change, % at 10 µM | SYBR Green, 72 h; active compounds read low | 94,000 tested, 2.3% active; in the data active = activity change below about -80%; inconclusive = no clear call, values can overlap the other calls
T cruzi growth-1 = blocks T. cruzi growth in NIH3T3 culture | T. cruzi beta-gal in NIH3T3, GalScreen luminescence, 90 h | inhibition, % at 8.34 µM | 77,000 tested, 5.9% active;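 active = mean inhibition above about 93%, with at least 55% of replicates each passing it, limit read from the data, passing the limit was not always enough; inconclusive = only one of those two conditions holds; inactive = neither condition holds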
T cruzi growth-2 = inhibitors of T. cruzi proliferation; shares compounds with T cruzi growth-1; T. cruzi beta-gal in NIH3T3, GalScreen luminescence, 90 h; inhibition, % at 8.35 µM; 5,600 tested, 72% active;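 active = mean replicate inhibition above about 95% and at least 55% of replicates individually reaching it, limit read from the data; inconclusive = only one of the two criteria is met; inactive = neither criterion is met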
T cruzi growth-3 = Trypanosoma cruzi proliferation inhibition; shares compounds with T cruzi growth-1; T. cruzi beta-gal in NIH3T3, GalScreen luminescence, 90 h; inhibition, % at 2.09 µM; 5,600 tested, 21% active; AID 651740;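 active = mean inhibition above about 95%, with at least 55% of replicates also reaching it, limit read from the data; inconclusive = meets just one of the two conditions; inactive = meets neither condition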;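 note: plate controls were neutral control median for no effect and positive control median for full effect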
NIH3T3 tox = NIH/3T3 (mouse) viability loss; 5,600 tested, 14% active; cytotoxicity (signal decrease), % at 8.35 µM; shares compounds with T cruzi growth-1; NIH/3T3 viability, CellTiter-Glo ATP luminescence, 90 h;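 active = mean signal decrease across replicates above about 35% based on untreated-well scatter, with enough replicates individually passing, limit read from the data; inconclusive = no rule stated though some were filed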;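 note: 0% = median of neutral control wells and 100% = median of positive control wells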
3T3 cytotox 2 = kills mouse NIH/3T3 fibroblasts. shares compounds with T cruzi growth-1. NIH/3T3 viability, CellTiter-Glo ATP luminescence, 90 h. inhibition, % at 24.9 µM. 5,600 tested, 56% active. AID 651744;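 active = mean loss of cell viability signal at or above a set limit, and enough replicates individually reaching it; inconclusive = meets only the mean limit or only the replicate share; inactive = meets neither condition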;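 note: 0% = median of neutral control wells and 100% = median of positive control wells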
Starred values were filed as active, the others as inactive; u = inconclusive; x = no result given.

SMILES | GASC1 inh | IDH1 mut inh | Pf Dd2 growth | T cruzi growth-1 | T cruzi growth-2 | T cruzi growth-3 | NIH3T3 tox | 3T3 cytotox 2
O=C(Nc1ccc(Cl)cc1)N[C@H]1CC[C@@H](CCNC(=O)c2ccccc2F)O[C@H]1CO | x | -1 | -3 | 36 | x | x | x | x
CC(C)CC#Cc1ccc2c(c1)O[C@H](CN(C)C(=O)NC1CCCC1)[C@H](C)CN([C@H](C)CO)S2(=O)=O | 0 | 0 | -11 | 120* | 103* | 93 | 18 | 104*
O=C(C1CC1)N1CC[C@H]2[C@H](CO)Nc3ccc(-c4cccc(F)c4)cc3[C@H]21 | -4 | x | -11 | 116* | 99* | 94 | 4 | 17
C[C@@H]1CN([C@H](C)CO)S(=O)(=O)c2ccc(C#Cc3cccc(F)c3)cc2O[C@H]1CN(C)S(=O)(=O)c1ccccc1F | 0 | 0 | -76 | 111* | 109* | 106* | 32 | 35*
CCc1csc(N2[C@H](C#N)[C@H](c3ccc(-c4ccc(F)cc4)cc3)[C@H]2CO)n1 | -2 | x | -2 | 94 | x | x | x | x
COc1ccc(C#Cc2ccc([C@H]3[C@@H](CO)N4CCCCN(C(=O)c5ccncc5)C[C@H]34)cc2)cc1 | 1 | x | -51 | 101* | 102* | 63 | 26 | 106*
C/C=C/c1ccc2c(c1)O[C@@H](CN(C)Cc1ccccc1F)[C@H](C)CN([C@@H](C)CO)S2(=O)=O | -2 | 0 | -22 | 116* | 96* | 90 | 57* | 105*
C[C@@H]1CN([C@@H](C)CO)S(=O)(=O)c2ccc(-c3ccccc3)cc2O[C@@H]1CN(C)Cc1ccccn1 | -2 | x | -5 | -21 | x | x | x | x
COc1ccc(S(=O)(=O)N(C)C[C@H]2OCCCC[C@H](C)Oc3ccc(NC(=O)c4ccccc4)cc3C(=O)N([C@H](C)CO)C[C@@H]2C)cc1 | 0 | 0 | -71 | 89 | x | x | x | x
OC[C@@H]1[C@H](c2ccc(C3=CCCCC3)cc2)[C@@H]2CN(CCC(F)(F)F)CCCCN12 | 0 | x | -58 | u | 96* | 105* | 70* | 106*
C[C@@H]1CN([C@@H](C)CO)C(=O)c2cc(NC(=O)Nc3ccccc3)ccc2O[C@@H](C)CCCCO[C@H]1CN(C)Cc1ccc(Cl)c(Cl)c1 | 6 | 0 | -75 | 69 | x | x | x | x
Cc1noc(C)c1S(=O)(=O)N(C)C[C@@H]1OCCCC[C@H](C)Oc2ccc(NC(=O)Nc3ccc(C(F)(F)F)cc3)cc2C(=O)N([C@H](C)CO)C[C@@H]1C | -1 | x | -35 | 104* | 105* | 113* | 18 | 8
CC(C)C#Cc1ccc([C@@H]2[C@H](CO)N3CCCCN(C(=O)NC(C)C)C[C@@H]23)cc1 | 1 | x | 18 | 103* | 101* | 89 | 12 | 85*
CO[C@H]1CN(C)C(=O)c2cc(NC(=O)Cc3ccccc3)ccc2OC[C@@H](C)N(C(=O)c2ccccc2F)C[C@@H]1C | 0 | 0 | -25 | 58 | x | x | x | x
COc1ccc(-c2ccc([C@@H]3[C@@H](CO)N(C(=O)c4cccnc4)[C@H]3C#N)cc2)cc1 | -1 | x | -27 | 96* | 63 | -13 | -18 | 11
C[C@H](CO)N1C[C@H](C)[C@H](CN(C)S(=O)(=O)c2ccccc2)OCCCC[C@H](C)Oc2ccc(NC(=O)Nc3ccc(C(F)(F)F)cc3)cc2C1=O | 0 | 0 | -57 | 104* | 105* | 109* | 1 | 23
COCC#Cc1ccc([C@H]2[C@@H](CO)N3CCCCN(S(=O)(=O)c4ccccc4C)C[C@H]23)cc1 | -2 | x | -62 | 98* | 98* | 70 | 17 | 107*
N#C[C@@H]1[C@@H](c2ccccc2)[C@H](CO)N1C(=O)c1ccccc1F | 5 | x | 28 | -7 | x | x | x | x
COc1cccc(-c2ccc3c(c2)O[C@@H](CN(C)C(=O)C2CCC2)[C@@H](C)CN([C@H](C)CO)S3(=O)=O)c1 | 0 | 0 | 10 | 44 | x | x | x | x
COc1ccc(S(=O)(=O)N(C)C[C@H]2Oc3cc(C#CC4CC4)ccc3S(=O)(=O)N([C@H](C)CO)C[C@@H]2C)cc1 | 1 | x | -54 | 106* | 103* | 52 | 22 | 50*
COc1ccccc1-c1ccc2c(c1)O[C@@H](CN(C)CC1CCCC1)[C@H](C)CN([C@@H](C)CO)S2(=O)=O | -2 | -1 | -62 | 126* | 101* | 100* | 42* | 103*
COc1ccccc1CNC(=O)C[C@@H]1CC[C@H]2[C@@H](COC[C@H](O)CN2C(=O)Nc2ccc(C(F)(F)F)cc2)O1 | 0 | x | -12 | 37 | x | x | x | x
CN1C(=O)c2cc(NC(=O)Cc3cccs3)ccc2OC[C@@H]2O[C@@H](CC(=O)NCC3CCCCC3)CC[C@@H]21 | -4 | x | -24 | 16 | x | x | x | x
C/C=C/c1ccc2c(c1)O[C@@H](CN(C)C(=O)Nc1ccc(F)cc1)[C@@H](C)CN([C@H](C)CO)S2(=O)=O | -1 | 0 | -16 | 6 | x | x | x | x
C[C@H](CO)N1C[C@H](C)[C@@H](CN(C)Cc2ccc(C(=O)O)cc2)Oc2ccc(NC(=O)Cn3cnnn3)cc2C1=O | 0 | 4 | 11 | -44 | x | x | x | x
SMILES | GASC1 inh | IDH1 mut inh | Pf Dd2 growth | T cruzi growth-1 | T cruzi growth-2 | T cruzi growth-3 | NIH3T3 tox | 3T3 cytotox 2
C/C=C/c1ccc2c(c1)O[C@H](CN(C)S(=O)(=O)c1ccccc1)[C@H](C)CN([C@@H](C)CO)S2(=O)=O | -3 | -1 | -26 | 107* | 97* | 28 | 14 | 35*
C[C@@H]1CN([C@H](C)CO)C(=O)c2cc(NS(=O)(=O)c3cccs3)ccc2O[C@@H]1CN(C)C(=O)Nc1ccc(F)cc1 | 0 | 1 | 5 | 7 | x | x | x | x
C[C@@H]1CN([C@@H](C)CO)C(=O)c2cc(NS(=O)(=O)c3ccc(F)cc3)ccc2O[C@@H]1CN(C)S(=O)(=O)c1ccc(Cl)cc1 | -1 | 0 | 14 | 92* | 110* | 49 | 23 | 46*
C/C=C/c1ccc2c(c1)O[C@H](CN(C)Cc1cccnc1)[C@H](C)CN([C@@H](C)CO)S2(=O)=O | -1 | 2 | 2 | u | 75 | -7 | 3 | 20
COc1ccc(C#Cc2ccc3c(c2)[C@H]2[C@H](CCN2C(=O)C2CCCCC2)[C@H](CO)N3)cc1 | -1 | x | -37 | 83 | x | x | x | x
O=C(CN1CCOCC1)N1CC(=O)N2[C@H](C1)[C@@H](c1ccc(-c3cccc(F)c3)cc1)[C@@H]2CO | 0 | x | -4 | x | x | x | x | x
O=C(Nc1cccc(F)c1)N1CCCCN2[C@H](C1)[C@H](c1ccc(C#CC3CC3)cc1)[C@@H]2CO | -1 | x | -6 | 118* | 110* | 87 | 10 | 11
COc1ccc(NC(=O)Nc2cccc3c2O[C@@H](CN(C)CC2CCCCC2)[C@H](C)CN([C@H](C)CO)C3=O)cc1 | 1 | 0 | -12 | 67 | x | x | x | x
